pIC50: −log10 of the molar value.
Experiments:
[1] = test system: HT-29; assay: Cytotoxicity against HT29 cells under hypoxic condition after 4 hrs; format: functional, cell-based; details: Homo sapiens, HT-29, 4 h
Outline: (§1)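 HT29 or SiHa cells exposed to drug for 4 h in 96-well plates under anoxia (H2/Pd anaerobic chamber). IC50 determined.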

[2] = test system: HT-29; assay: Ratio of IC50 for HT29 cells in aerobic condition to IC50 for HT29 cells in hypoxic condition after 4 hrs; format: functional, Homo sapiens
Outline: (§2)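 Aerobic and anoxic (H2/Pd chamber) IC50s measured in the same experiment after 4 h exposure, HT29 or SiHa cells. Ratio computed as aerobic IC50/anoxic IC50.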

[3] = test system: SiHa; assay: Cytotoxicity against SiHa cells under hypoxic condition after 4 hrs; format: functional, cell-based; details: Homo sapiens; outline: as §1
[4] = test system: SiHa; assay: Ratio of IC50 for SiHa cells in aerobic condition to IC50 for SiHa cells in hypoxic condition after 4 hrs; format: functional, Homo sapiens; outline: as §2
[5] = test system: HT-29; assay: Drug penetration in anoxic HT29 cells assessed as penetration half distance; format: ADME, cell-based; details: human
[6] = test system: HT-29; assay: Cell viability in anoxic HT29 cells assessed as drug level providing 10% surviving fraction by clonogenic assay; format: cell-based; details: human
[7] = Solubility in culture medium in presence of 5% fetal calf serum; format: physicochemical; details: culture medium with 5% fetal calf serum
Outline: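 Solubility determined at 22 °C in culture medium containing 5% fetal calf serum.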

[8] = test system: HT-29; assay: Diffusion coefficient, D in aerobic HT29 multicellular layers; format: ADME, cell-based; details: human
Outline: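 Drug flux measured through HT29 multicellular layers on Teflon support membranes under 95% O2 at 37 °C, 50 µM initial donor concentration. Donor and receiver levels fitted with a diffusion model. Layer thickness estimated from flux of internal standard urea.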

Row | Penetration half distance [5] | solubility [7] | D [8] | Structure (SMILES) | pIC50 [1] | Ratio IC50 [2] | pIC50 [3] | Ratio IC50 [4] | Activity [6]
1 | 34 µm | – | – | CCc1n[n+]([O-])c2ccc(C)cc2[n+]1[O-] | 4.94 | 63 | 5.44 | 214 | 52.4 µM·h
2 | – | 4 mM | – | CCc1n[n+]([O-])c2ccc(C)cc2[n+]1[O-].Cl | – | – | – | – | –
3 | – | 42 mM | – | Cl.[O-][n+]1nc(CCN2CCOCC2)[n+]([O-])c2ccccc21 | – | – | – | – | –
4 | 34 µm | – | – | CN(C)CCCc1n[n+]([O-])c2ccccc2[n+]1[O-] | 6.41 | 71 | 6.70 | 58 | 2.1 µM·h
5 | – | 28 mM | – | Cc1n[n+]([O-])c2ccccc2[n+]1[O-].Cl | – | – | – | – | –
6 | 34 µm | – | 7.47 10^-7cm2/sec | [O-][n+]1nc(CCCN2CCOCC2)[n+]([O-])c2ccccc21 | 5.66 | 91 | 6.00 | 132 | 3.2 µM·h
7 | – | 10 mM | – | CCc1n[n+]([O-])c2ccc(OCCCO)cc2[n+]1[O-].Cl | – | – | – | – | –
8 | 34 µm | – | – | CCc1n[n+]([O-])c2cc(OCCOC)ccc2[n+]1[O-] | 5.33 | 69 | 5.74 | 116 | 40.7 µM·h
9 | 34 µm | – | 21.3 10^-7cm2/sec | COCCCc1n[n+]([O-])c2ccccc2[n+]1[O-] | 5.16 | 86 | 5.62 | 272 | 26.7 µM·h
10 | 34 µm | – | 17.34 10^-7cm2/sec | COCCc1n[n+]([O-])c2ccc(C)cc2[n+]1[O-] | 5.18 | 63 | 5.72 | 150 | 57.9 µM·h
11 | 34 µm | – | 19.15 10^-7cm2/sec | Cc1n[n+]([O-])c2ccccc2[n+]1[O-] | 5.39 | 67 | 5.52 | 57 | 25.3 µM·h
12 | – | 50 mM | – | Cl.[O-][n+]1nc(CCCO)[n+]([O-])c2ccccc21 | – | – | – | – | –
13 | – | 3 mM | – | CCc1n[n+]([O-])c2ccc(OCCOC)cc2[n+]1[O-].Cl | – | – | – | – | –
14 | – | 0.3 mM | – | Cl.[O-][n+]1nc(-c2ccccc2)[n+]([O-])c2ccccc21 | – | – | – | – | –
15 | 34 µm | – | – | COc1n[n+]([O-])c2ccccc2[n+]1[O-] | 5.51 | 1 | 5.96 | 4 | –
16 | – | 21 mM | – | COCCCc1n[n+]([O-])c2ccccc2[n+]1[O-].Cl | – | – | – | – | –
17 | – | 23 mM | – | COc1n[n+]([O-])c2ccccc2[n+]1[O-].Cl | – | – | – | – | –
18 | 34 µm | – | 4.94 10^-7cm2/sec | [O-][n+]1nc(CCCO)[n+]([O-])c2ccccc21 | 5.43 | 110 | 5.51 | 85 | 30.2 µM·h
19 | – | 21 mM | – | CCc1n[n+]([O-])c2ccc(OCCO)cc2[n+]1[O-].Cl | – | – | – | – | –
20 | 34 µm | – | – | CCc1n[n+]([O-])c2ccc(OCCOC)cc2[n+]1[O-] | 4.75 | 120 | 4.85 | 70 | 213.2 µM·h
21 | 34 µm | – | – | CCc1n[n+]([O-])c2ccc(OCCO)cc2[n+]1[O-] | 4.84 | 54 | 5.10 | 203 | 97.3 µM·h

Row | Structure (SMILES) | Penetration half distance [5] | solubility [7] | D [8] | pIC50 [1] | Ratio IC50 [2] | pIC50 [3] | Ratio IC50 [4] | Activity [6]
22 | CCc1n[n+]([O-])c2ccc(OCCN(C)C)cc2[n+]1[O-].Cl | – | > 49 mM | – | – | – | – | – | –
23 | CCc1n[n+]([O-])c2ccc(OC)cc2[n+]1[O-].Cl | – | 3 mM | – | – | – | – | – | –
24 | COCCc1n[n+]([O-])c2ccccc2[n+]1[O-].Cl | – | > 21 mM | – | – | – | – | – | –

Source: ChEMBL document CHEMBL1138360, “Hypoxia-selective 3-alkyl 1,2,4-benzotriazine 1,4-dioxides: the influence of hydrogen bond donors on extravascular transport and antitumor activity” (J Med Chem, 2007)
